The source made the active and inactive calls. No cut-off for these calls is given here.
Assays:
[1] = Upregulation of Bax expression in human HCT116 cells after 48 hrs by western blot analysis; format: functional, cell-based; details: HCT-116
Procedure, shortened: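 HCT116 cells treated 48 h with or without compound. Western blots probed for Bax, Bcl-2, cleaved caspase-3 and PARP. Band intensities relative to β-actin by densitometry; means ± SD from three separate experiments.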

[2] = Acute toxicity in ICR mouse assessed as survival rate at 375 mg/kg, ip measured on day 14; format: organism-based; details: in vivo
Procedure, shortened: (§1)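 Female ICR mice, single intraperitoneal injection at 585.9, 468.8, […], 300 or 240 mg/kg, or vehicle control, n = 10 per group. Deaths counted at 1 h, 4 h, daily on days 1-4 and over days 5-14. Eating, drinking, body weight and activity observed for 14 days, with survival (%) taken on day 14. LD50 calculated from mortality.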

[3] = Acute toxicity in ICR mouse assessed as survival rate at 300 mg/kg, ip measured on day 14; format: organism-based; details: in vivo; procedure, shortened: as §1
Mus musculus [4] = assay: Acute toxicity in ICR mouse assessed as death at 240 to 300 mg/kg, ip measured after 5 to 14 days; format: organism-based; details: in vivo; procedure, shortened: as §1
Histone deacetylase 8 = target: T1, Histone deacetylase 8 (Homo sapiens, UniProt Q9BY41); assay: Inhibition of recombinant human HDAC8 using Boc-Lys (Ac)-AMC as substrate after 60 mins by fluorometric analysis
T1 sequence (Q9BY41 whole entry): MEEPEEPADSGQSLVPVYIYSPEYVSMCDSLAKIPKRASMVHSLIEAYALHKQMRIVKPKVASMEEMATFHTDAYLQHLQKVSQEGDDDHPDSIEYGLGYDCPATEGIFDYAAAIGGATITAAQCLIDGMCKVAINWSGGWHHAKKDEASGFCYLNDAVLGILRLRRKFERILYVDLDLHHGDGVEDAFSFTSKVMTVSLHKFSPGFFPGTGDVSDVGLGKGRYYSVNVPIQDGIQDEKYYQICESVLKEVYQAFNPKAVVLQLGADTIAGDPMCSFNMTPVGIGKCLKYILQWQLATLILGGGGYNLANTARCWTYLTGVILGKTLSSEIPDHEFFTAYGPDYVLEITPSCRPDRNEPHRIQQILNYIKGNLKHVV

Mus musculus [5] = assay: Acute toxicity in ICR mouse assessed as death at 240 to 585.9 mg/kg, ip measured after 4 hrs; format: organism-based; details: in vivo; procedure, shortened: as §1
Mus musculus [6] = assay: Toxicity in BALB/c mouse xenografted with human HCT116 cells assessed as body weight change at 90 mg/kg, po measured twice per week over 22 days; format: organism-based, HCT-116; details: in vivo, 528 h
[7] = target: Cellular tumor antigen p53 (Homo sapiens) (UniProt P04637); assay: Activation of p53 in human HCT116 cells assessed as p53 phosphorylation at ser15 residue at 0.1 to 5 uM after 12 hrs by western blot analysis; format: cell-based; details: HCT-116
Cellular tumor antigen p53 (Homo sapiens), sequence (P04637 whole entry, looked up): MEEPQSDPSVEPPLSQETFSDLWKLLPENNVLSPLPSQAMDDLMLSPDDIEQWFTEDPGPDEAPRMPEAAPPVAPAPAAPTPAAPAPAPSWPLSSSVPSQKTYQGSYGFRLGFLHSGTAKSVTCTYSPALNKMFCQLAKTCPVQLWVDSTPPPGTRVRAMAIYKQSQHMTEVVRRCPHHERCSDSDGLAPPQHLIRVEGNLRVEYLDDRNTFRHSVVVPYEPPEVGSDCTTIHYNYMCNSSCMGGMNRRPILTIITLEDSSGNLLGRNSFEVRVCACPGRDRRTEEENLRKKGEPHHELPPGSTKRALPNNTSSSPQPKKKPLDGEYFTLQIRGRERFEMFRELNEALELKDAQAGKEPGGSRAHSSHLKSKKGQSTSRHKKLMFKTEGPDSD
Procedure, shortened: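 HCT116 cells exposed 12 h to compound or vehicle, then lysed on ice in PBS with 1% NP-40, 0.5% deoxycholate, 0.1% SDS and protease inhibitors. Up to 50 µg protein run on SDS-PAGE and immunoblotted for phospho-p53 (Ser15), p53 and p21. Bands quantified by densitometry against β-actin; mean ± SD of three experiments.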

HCT-116 [8] = assay: Induction of apoptosis in human HCT116 cells after 48 hrs by annexin V-FITC/propidium iodide staining-based flow cytometric analysis; format: functional, cell-based
Procedure, shortened: (§2)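 HCT116 cells cultured overnight, then exposed in triplicate for 48 h to 0.1, 1.0 or 5.0 µM, SAHA 5.0 µM or vehicle. Stained with FITC-Annexin V/PI for 15 min at room temperature.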

Histone deacetylase 1 = Histone deacetylase 1 (Homo sapiens, UniProt Q13547); assay: Potency index, ratio of IC50 for SAHA to IC50 for test compound for inhibition of human recombinant HDAC1 using Boc-Lys (Ac)-AMC as substrate after 60 mins by fluorometric analysis
Histone deacetylase 1, sequence (Q13547 whole entry): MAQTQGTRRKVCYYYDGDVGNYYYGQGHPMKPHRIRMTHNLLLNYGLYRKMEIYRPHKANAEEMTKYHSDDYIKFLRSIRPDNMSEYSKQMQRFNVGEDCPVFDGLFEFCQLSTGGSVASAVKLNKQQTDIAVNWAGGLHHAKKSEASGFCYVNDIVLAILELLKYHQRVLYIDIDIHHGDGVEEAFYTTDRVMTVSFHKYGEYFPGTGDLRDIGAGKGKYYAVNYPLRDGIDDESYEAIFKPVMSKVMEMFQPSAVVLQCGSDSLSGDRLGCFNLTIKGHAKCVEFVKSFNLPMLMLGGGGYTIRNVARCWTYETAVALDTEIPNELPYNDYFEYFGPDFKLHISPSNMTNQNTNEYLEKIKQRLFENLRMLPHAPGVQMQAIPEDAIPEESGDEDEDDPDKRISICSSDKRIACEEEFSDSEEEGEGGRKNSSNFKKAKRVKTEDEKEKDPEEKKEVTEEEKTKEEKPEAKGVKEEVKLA
Procedure, shortened: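 Recombinant human HDAC1 and HDAC8 incubated with compound dilutions plus Boc-Lys(Ac)-AMC at 37 °C for 60 min, then developer for 30 min. Fluorescence read at ex 355/em 460 nm; activity as % of control and IC50 calculated. Ratios formed from these IC50s; three independent experiments.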

Mus musculus [9] = assay: Acute toxicity in ICR mouse assessed as body weight change at 240 mg/kg, ip measured for 14 days; format: organism-based; details: in vivo, 336 h; procedure, shortened: as §1
HCT-116 [10] = assay: Induction of apoptosis in human HCT116 cells at 1 uM after 48 hrs by annexin V-FITC/propidium iodide staining-based flow cytometric analysis; format: functional; procedure, shortened: as §2

## COc1ccc(-c2nc(NC(=O)NCCCC(=O)NO)cc3c2[nH]c2ccccc23)cc1
[1]
  Activity: Dose-dependent effect
[2]
  survival at 14 day: 70%
[3]
  survival at 14 day: 90%
Mus musculus [4]
  Activity: Non-toxic
Histone deacetylase 8
  IC50: 0.16 µM
Mus musculus [5]
  Activity: Non-toxic
Mus musculus [6]
  Activity: Non-toxic
[7]
  Activity: Active
HCT-116 [8]
  Activity: Dose-dependent effect
Histone deacetylase 1
  Ratio IC50: 7
Mus musculus [9]
  Activity: Non-toxic
HCT-116 [10]
  Activity: 41.3%

Reference: ChEMBL document CHEMBL3745678, “Novel β-Carboline/Hydroxamic Acid Hybrids Targeting Both Histone Deacetylase and DNA Display High Anticancer Activity via Regulation of the p53 Signaling Pathway” (J Med Chem, 2015)
